Source: ChEMBL document CHEMBL1132384, “Design, synthesis, and evaluation of chromen-2-ones as potent and selective human dopamine D4 antagonists” (J Med Chem, 1999)
The source made the active and inactive calls. The rule behind the calls is not given here.

Tests used:
[1] = target: T1, D(4) dopamine receptor (Homo sapiens, UniProt P21917); assay: Binding affinity using [3H]spiperone displacement from cloned human Dopamine receptor D4.2 expressed in CHO-K1 cells; type: cell-based
T1 sequence (P21917 whole entry): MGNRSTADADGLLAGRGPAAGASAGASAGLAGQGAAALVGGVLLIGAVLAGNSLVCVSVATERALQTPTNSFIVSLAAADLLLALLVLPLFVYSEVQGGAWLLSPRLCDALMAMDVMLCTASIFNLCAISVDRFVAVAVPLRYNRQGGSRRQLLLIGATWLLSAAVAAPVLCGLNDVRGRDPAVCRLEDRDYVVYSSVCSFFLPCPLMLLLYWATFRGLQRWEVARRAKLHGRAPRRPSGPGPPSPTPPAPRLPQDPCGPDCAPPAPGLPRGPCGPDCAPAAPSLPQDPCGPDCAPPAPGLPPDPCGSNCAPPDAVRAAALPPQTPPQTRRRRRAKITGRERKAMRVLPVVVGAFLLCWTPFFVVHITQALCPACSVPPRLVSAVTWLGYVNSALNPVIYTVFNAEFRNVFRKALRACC

[2] = target: Dopamine D2 receptor (Homo sapiens); assay: Binding affinity using [3H]spiperone against cloned human Dopamine receptor D2L expressed in CHO-K1 cells
[3] = target: T2, 5-hydroxytryptamine receptor 1A (Mus musculus, UniProt Q64264); assay: Compound was tested for binding affinity using [3H]8-OH-DPAT against 5-hydroxytryptamine 1A receptor
T2 sequence (Q64264 whole entry): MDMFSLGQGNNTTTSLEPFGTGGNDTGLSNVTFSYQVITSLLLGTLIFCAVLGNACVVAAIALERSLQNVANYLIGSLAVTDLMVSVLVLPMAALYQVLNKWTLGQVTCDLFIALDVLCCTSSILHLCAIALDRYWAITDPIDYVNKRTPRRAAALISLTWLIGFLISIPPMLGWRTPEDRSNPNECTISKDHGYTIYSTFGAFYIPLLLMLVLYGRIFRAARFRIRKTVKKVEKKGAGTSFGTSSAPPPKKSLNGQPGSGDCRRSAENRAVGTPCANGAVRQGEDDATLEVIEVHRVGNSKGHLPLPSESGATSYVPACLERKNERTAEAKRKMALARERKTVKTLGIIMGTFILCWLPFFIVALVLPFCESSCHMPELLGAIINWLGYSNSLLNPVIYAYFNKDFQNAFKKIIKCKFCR

[4] = test system: Rattus norvegicus; assay: Behavioral effect expressed as inhibition of amphetamine-stimulated locomotor activity in rats, ip; type: functional
[5] = test system: Rattus norvegicus; assay: Compound was tested for the levels of hippocampal dopamine synthesis in rat after a dosage of 10 mg/kg intraperitoneally and expressed as % of control animals; type: functional, Hippocampus; settings: route intraperitoneal
[6] = target: 5-hydroxytryptamine receptor 2A (Bos taurus, UniProt Q75Z89); assay: Compound was tested for binding affinity using [3H]ketanserin against 5-hydroxytryptamine 2 receptor
[7] = test system: Mus musculus; assay: Behavioral effect expressed as reversal of prepulse inhibition of acoustic startle in mice, ip; active at 30 mg/kg; type: functional, organism-based; design: dose 30 mg/kg
In short: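 Vehicle or test compound given ip 15 min before sc saline or apomorphine (0.25 mg/kg); 30-min session of 90 trials after 5-min 70 dB white-noise acclimation, prepulses 2–16 dB over background (20 ms), startle pulses 40 ms. %PPI from 16-dB prepulse; t-test; minimal effective dose reported.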

[8] = test system: Rattus norvegicus; assay: Behavioral effect expressed as inhibition of spontaneous motor activity in rats, ip; NA=Not active; type: functional, organism-based
[9] = test system: Rattus norvegicus; assay: Behavioral effect expressed as catalepsy test in rats, po; NA=Not active; type: functional, organism-based
In short: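 Rats dosed orally; front paws placed on an elevated bar, time (s) paws stayed on bar recorded over three consecutive 1-min trials, retested 2 h postdose. Value is mean response time for third trial.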

[10] = target: T3, D(4) dopamine receptor (Homo sapiens) (UniProt P21917); assay: Compound was tested for the inhibition of [3H]thymidine uptake in CHO p-5 cells transfected with human Dopamine receptor D4.2; type: functional, cell-based
T3 sequence (whole entry): T1 sequence (P21917 whole entry)
In short: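 Antagonism of quinpirole (full agonist) stimulated mitogenesis in CHO cells expressing human D4.2. After 18 h, [3H]thymidine 0.25 μCi/well for 2 h, trypsin 1 h, then filtered and counted. Intrinsic activity taken relative to quinpirole; IC50 derived.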

[11] = target: D(3) dopamine receptor (Homo sapiens, UniProt P35462); assay: Compound was tested for binding affinity using [3H]spiperone against cloned human Dopamine receptor D3 expressed in CHO-K1 cells; type: cell-based
In short: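 Cloned human receptors expressed in CHO-K1 cells, displacement of [3H]spiperone; Ki from six concentrations run in triplicate, nonlinear regression.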

[12] = test system: Rattus norvegicus; assay: Compound was tested for the levels of striatal dopamine synthesis in rat after a dosage of 10 mg/kg intraperitoneally and expressed as % of control animals; type: functional; settings: route intraperitoneal
[13] = test system: Rattus norvegicus; assay: Compound was tested for the levels of striatal dopamine synthesis in rat after a dosage of 10 mg/kg intraperitoneally and expressed as % of control; type: functional; settings: route intraperitoneal
In short: (§1)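 Rats given drug 10 mg/kg ip 60 min before and NSD 1015 (decarboxylase inhibitor) 30 min before decapitation; striatal and hippocampal DOPA by HPLC with electrochemical detection, as percentage increase over control; mean of 4 animals.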

[14] = target: T3, D(4) dopamine receptor (Homo sapiens); assay: Compound was tested for the inhibition of [3H]-thymidine uptake in CHO p-5 cells transfected with Dopamine receptor D4.2; type: functional, cell-based
[15] = test system: Rattus norvegicus; assay: Compound was tested for the levels of hippocampal dopamine synthesis in rat after a dosage of 10 mg/kg intraperitoneally and expressed as % of control; type: functional, Hippocampus; settings: route intraperitoneal; in short: as §1
[16] = target: T3, D(4) dopamine receptor (Homo sapiens); assay: Ratio of receptor binding towards D2 to D4 receptor
In short: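 Ki from [3H]spiperone displacement at cloned human D2L and D4.2 receptors expressed in CHO-K1 cells. Six concentrations run in triplicate, fitted by nonlinear regression. Ratio taken as D2L Ki over D4.2 Ki.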

Chain of 5-hydroxytryptamine receptor 2A (Q75Z89 whole entry): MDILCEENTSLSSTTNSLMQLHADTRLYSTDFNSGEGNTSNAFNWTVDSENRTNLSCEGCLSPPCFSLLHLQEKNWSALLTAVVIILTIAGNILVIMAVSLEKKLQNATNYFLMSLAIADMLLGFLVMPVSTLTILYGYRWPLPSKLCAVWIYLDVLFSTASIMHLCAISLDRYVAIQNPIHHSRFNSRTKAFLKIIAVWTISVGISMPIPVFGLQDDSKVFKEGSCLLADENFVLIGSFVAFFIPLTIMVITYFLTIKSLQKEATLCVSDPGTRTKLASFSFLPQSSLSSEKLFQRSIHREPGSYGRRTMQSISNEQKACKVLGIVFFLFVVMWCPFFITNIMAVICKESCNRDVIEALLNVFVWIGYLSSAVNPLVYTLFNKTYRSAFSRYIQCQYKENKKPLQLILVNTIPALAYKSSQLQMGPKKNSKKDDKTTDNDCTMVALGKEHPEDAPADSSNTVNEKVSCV
Chain of D(3) dopamine receptor (P35462 whole entry): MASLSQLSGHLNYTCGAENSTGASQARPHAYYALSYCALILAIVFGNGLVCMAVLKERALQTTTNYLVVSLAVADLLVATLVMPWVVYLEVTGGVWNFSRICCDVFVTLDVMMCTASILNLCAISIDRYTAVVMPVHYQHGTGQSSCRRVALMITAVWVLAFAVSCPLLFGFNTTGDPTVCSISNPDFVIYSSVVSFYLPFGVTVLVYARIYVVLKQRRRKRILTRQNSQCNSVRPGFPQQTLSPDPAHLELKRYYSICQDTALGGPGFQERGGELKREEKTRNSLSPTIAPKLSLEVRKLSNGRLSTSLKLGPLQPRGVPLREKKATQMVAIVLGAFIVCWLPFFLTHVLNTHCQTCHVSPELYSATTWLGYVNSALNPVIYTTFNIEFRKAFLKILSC

Ki [1] [µM] | Ki [2] [µM] | SMILES | further results
0.227 |  | CC(C)(C)c1ccc(N2CCN(Cc3ccc4ccc(=O)oc4c3)CC2)cc1 | 
 |  | O=c1ccc2ccc(CNCCNc3ccccc3)cc2o1 | Ki [3]: 3.71 µM; ED50 [4]: 3 mg/kg; Control [5]: 32%; Ki [6]: > 4.35 µM; Behavioral effect [7]: Active; Control [8]: inactive; Control [9]: inactive; Intrinsic activity [10]: 0%; Ki [11]: 0.424 µM; Control [12]: 20%
0.016 | 1.94 | Cc1ccccc1N1CCN(Cc2ccc3ccc(=O)oc3c2)CC1 | 
0.014 | 0.433 | Cc1ccc(N2CCN(Cc3ccc4ccc(=O)oc4c3)CC2)cc1C | 
2.66 |  | CCN(CCNCc1ccc2ccc(=O)oc2c1)c1ccccc1 | 
0.059 |  | O=c1ccc2ccc(CN3CCN(c4ccc(F)cc4)CC3)cc2o1 | 
0.019 |  | O=c1ccc2ccc(CN3CCC(c4ccccc4)CC3)cc2o1 | 
0.011 | 5.836 | Cc1ccc(N2CCN(Cc3ccc4oc(=O)ccc4c3)CC2)cc1 | Control [13]: 22%; Intrinsic activity [14]: 0%; Control [15]: -16%
0.027 | 5.3 | O=c1ccc2ccc(CN3CCN(c4ccccc4)CC3)cc2o1 | 
 |  | Cc1ccc(NCCNCc2ccc3ccc(=O)oc3c2)cc1 | Intrinsic activity [10]: 0%
0.075 |  | COc1ccc(N2CCN(Cc3ccc4ccc(=O)oc4c3)CC2)cc1 | 
0.41 |  | CCN(CCNc1ccccc1)Cc1ccc2ccc(=O)oc2c1 | 
0.093 |  | O=c1ccc2ccc(CN3CCN(c4ccc(Cl)cc4)CC3)cc2o1 | 
0.032 | 4.4 | Cc1cccc(N2CCN(Cc3ccc4ccc(=O)oc4c3)CC2)c1 | 

SMILES | Ki [1] [µM] | Ki [2] [µM] | further results
O=c1ccc2ccc(CN3CC=C(c4ccccc4)CC3)cc2o1 | 0.0044 | 0.121 | 
Cc1cccc(N2CCN(Cc3ccc4oc(=O)ccc4c3)CC2)c1 | 0.074 |  | 
Cc1ccc(N2CCN(Cc3ccc4ccc(=O)oc4c3)CC2)cc1Cl | 0.0069 | 5.882 | Control [5]: 27%; Ratio [16]: 852; Intrinsic activity [10]: 0%; Control [12]: 19%
